Source: ChEMBL document CHEMBL1821706, “Unprecedented citrinin trimer tricitinol B functions as a novel topoisomerase IIα inhibitor” (J Med Chem, 2011)

Key:
[1] = tested on: HL-60; test: Cytotoxicity against human HL60 cells after 72 hrs by MTT assay; type: functional, cell-based; conditions: HL-60, 72 h
Outline: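 Cells were treated in triplicate with graded concentrations for 72 h at 37 °C and read by MTT. IC50 is the concentration giving 50% growth inhibition, derived by the Logit method from at least three independent experiments and given as mean ± SD.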

[2] = tested on: KB; test: Cytotoxicity against human KB cells after 72 hrs by SRB assay; type: functional, cell-based
Outline: (§1)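 Adherent human tumour lines were seeded and exposed in triplicate to graded compound concentrations at 37 °C for 72 h. Growth was read by sulforhodamine B staining. IC50 (50% growth inhibition) was obtained by the Logit method from at least three independent experiments and reported as mean ± SD.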

[3] = tested on: HCT-116; test: Cytotoxicity against human HCT116 cells after 72 hrs by SRB assay; type: functional, cell-based; conditions: HCT-116, 72 h; outline: as §1
[4] = tested on: KB; test: Drug resistance index, ratio of IC50 for vincristine-resistant human KB cells to IC50 for human KB cells; type: functional
[5] = tested on: KB; test: Cytotoxicity against vincristine-resistant human KB cells over expressing P-glycoprotein after 72 hrs by SRB assay; type: functional, cell-based; outline: as §1

SMILES | IC50 [1] [µM] | IC50 [2] [µM] | IC50 [3] [µM] | Ratio IC50 [4] | IC50 [5] [µM]
Cc1c(O)cc(O)c2c1[C@H](C)[C@@H](C)OC2 [DECARBOXYDIHYDROCITRININ] | > 10 | > 10 | > 10 |  | 
CO[C@@]12Oc3cc(O)c(C)c([C@H](C)[C@@H](C)O)c3C=C1C(=O)C(C)=C1[C@H](C)[C@@H](C)O[C@]12O [PENICITRINOL G] | > 10 | > 10 | > 10 |  | 
Cc1c(O)cc(O)cc1[C@H](C)[C@@H](C)O [PHENOL A] | > 10 | > 10 | > 10 |  | 
Cc1c2c(c3oc4cc(=O)c(C)c5c-4c(c3c1O)O[C@H](C)[C@H]5C)CO[C@H](C)[C@H]2C [OXODICITRINOL A] | 8.91 | > 10 | > 10 |  | 
Cc1oc2c(c1C)c(C)c(O)c1c3c4c(c(C)c(=O)cc-4oc12)[C@H](C)[C@@H](C)O3 [PENICITRINONE B] | > 10 | > 10 | > 10 |  | 
CO[C@@]12O[C@H](C)[C@@H](C)C1=C(C)C(=O)C1=C2Oc2cc(O)c(C)c3c2[C@H]1O[C@H](C)[C@H]3C [PENICITRINOL B] | > 10 | > 10 | > 10 |  | 
Cc1c(O)c(C(=O)O)c(O)c2c1[C@H](C)[C@@H](C)OC2=O [DIHYDROCITRINONE] | > 10 | > 10 | > 10 |  | 
COC1O[C@H](C)[C@@H](C)c2c(C)c(O)c3c(c21)Oc1cc(O)c(C)c2c1[C@H]3O[C@H](C)[C@H]2C (stereo partly drawn) [DICITRINOL A] | 5.98 | 5.05 | 4.54 |  | 
CC[C@]1(O)C[C@H]2CN(CCc3c([nH]c4ccccc34)[C@@](C(=O)OC)(c3cc4c(cc3OC)N(C=O)[C@H]3[C@@](O)(C(=O)OC)[C@H](OC(C)=O)[C@]5(CC)C=CCN6CC[C@]43[C@@H]65)C2)C1 [VINCRISTINE] |  | 0.02 |  | 55.97 | 1.29
Cc1c2c(c3oc4cc(=O)c(C)c5c-4c(c3c1O)O[C@H](C)[C@H]5C)O[C@H](C)[C@H]2C [DICITRININ A] | > 10 | > 10 | > 10 |  | 
CC1=C2C(=CO[C@H](C)[C@H]2C)C(O)=C(C(=O)O)C1=O [CITRININ] | > 10 | > 10 | > 10 |  | 
CO[C@@]12O[C@H](C)[C@@H](C)C1=C(C)C1=C(C2=O)[C@@H]2O[C@H](C)[C@@H](C)c3c(C)c(O)cc(c32)O1 [PENICITRINOL F] | > 10 | > 10 | > 10 |  | 
COC1O[C@H](C)[C@@H](C)c2c(C)c3c(c(O)c21)[C@@H]1O[C@H](C)[C@@H](C)c2c(C)c(O)cc(c21)O3 (stereo partly drawn) [DICITRINOL B] | 6.06 | 5.15 | 5.8 |  | 
CO[C@H]1O[C@H](C)[C@@H](C)c2c(C)c(O)c3c(c21)Oc1c([C@H]2O[C@H](C)[C@@H](C)c4c(C)c(O)cc(O)c42)c(O)c(C)c2c1[C@H]3O[C@H](C)[C@H]2C [TRICITRINOL A] | 8.17 | > 10 | 8.57 |  | 
Cc1c(O)c2c(c3c1[C@H](C)[C@@H](C)O3)Oc1cc(O)c(C)c3c1[C@H]2O[C@H](C)[C@H]3C [PENICITRINOL A] | > 10 | > 10 | > 10 |  | 
CC1=C2[C@H](C)[C@@H](C)O[C@@]2(O)[C@]2(O)Oc3cc(O)c(C)c([C@H](C)[C@@H](C)O)c3C=C2C1=O [PENICITRINOL H] | > 10 | > 10 | > 10 |  | 
